Only some compounds are listed: those with a hit (about 2.4% of all), similar ones and a draw of the others.
dFosB act-1 = activators of mouse delta FosB homodimer; actives 0.99% (n = 340,000); AID 493131; activation, % at 25 µM; purified delta FosB, TAMRA-CDK5 oligo fluorescence polarization; percent of positive-control signal above neutral wells;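 active = mean activation above about 17%, with every replicate also reaching it, limit read from the data, passing the limit was not always enough; inconclusive = only one of the two conditions met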
Target sequence (P13346 whole entry, looked up): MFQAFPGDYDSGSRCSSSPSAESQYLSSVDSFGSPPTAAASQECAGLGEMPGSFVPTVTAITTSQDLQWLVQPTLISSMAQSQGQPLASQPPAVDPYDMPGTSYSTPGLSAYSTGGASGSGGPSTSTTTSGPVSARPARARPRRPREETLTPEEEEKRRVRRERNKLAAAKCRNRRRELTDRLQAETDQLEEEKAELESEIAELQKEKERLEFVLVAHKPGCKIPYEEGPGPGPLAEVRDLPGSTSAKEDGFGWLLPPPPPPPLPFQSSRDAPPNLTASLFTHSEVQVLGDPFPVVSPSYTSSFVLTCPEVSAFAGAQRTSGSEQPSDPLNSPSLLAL
HIV Env fusion = blocks HIV Env-driven cell-cell fusion. HeLa-JRFL Env/CEM21 cell fusion, luciferase. inhibition, % at 12.3 µM. actives 1.1% (n = 360,000). AID 651610;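 active = mean replicate inhibition score of at least 50 and every replicate individually at or above 50; inconclusive = only one of the two criteria met; inactive = mean below 50 and not all replicates reaching 50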;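 also: 0% = plate neutral controls and 100% = maraviroc near 300 nM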
Rtt109 Vps75 = C. albicans Rtt109 histone acetyltransferase inhibition; purified Rtt109/Vps75, ThioGlo CoA-SH fluorescence, 4 h; inhibition, % at 34.9 µM; actives 0.16% (n = 330,000);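 active = inhibition of at least 50% in every replicate; inconclusive = best replicate reaches 50% inhibition but some replicates fall short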
Target sequence (Q5AAJ8 whole entry, looked up): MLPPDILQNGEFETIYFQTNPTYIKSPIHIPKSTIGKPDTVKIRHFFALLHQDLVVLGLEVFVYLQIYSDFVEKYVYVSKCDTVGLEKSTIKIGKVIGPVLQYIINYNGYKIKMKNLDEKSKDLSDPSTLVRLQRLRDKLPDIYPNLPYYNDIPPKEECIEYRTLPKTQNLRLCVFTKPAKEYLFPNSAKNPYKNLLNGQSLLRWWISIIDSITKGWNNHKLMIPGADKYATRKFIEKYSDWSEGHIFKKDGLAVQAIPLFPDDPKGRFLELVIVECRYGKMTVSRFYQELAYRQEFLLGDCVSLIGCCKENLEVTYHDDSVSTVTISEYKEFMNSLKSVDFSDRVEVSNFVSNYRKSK
Cneo AK release = causes C. neoformans cell lysis; actives 0.2% (n = 360,000); lysis activity, % at 15 µM; adenylate kinase release luminescence, 4 h; normalised: neutral wells 0, clomiphene wells 100;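 active = mean lysis activity across replicates of at least 80%, whatever share of replicates individually reach that level; inactive = mean lysis activity below 80%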
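Test system: log-phase Cryptococcus neoformans yeast cells. Input: 5 × 10^6 yeast cells/mL. Medium: fresh YPD growth medium. Doses: single dose. Incubation: static 4 h at 37 °C with compound, 1 h detection. Measured by: luminescent adenylate kinase detection reagent. Read-out: signal increase indicating cell lysis. Benchmarks: Clomiphene.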
miR-122 sensor = inhibitors of miR-122 in Huh7 cells. AID 602342. activation (reporter increase), % at 12.5 µM. actives 0.3% (n = 340,000). Huh7 miR-122 Renilla luciferase sensor, 48 h; neutral wells = 0, positive control = 100;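 active = mean replicate activation score at least 90 and every replicate individually at or above 90; inconclusive = only one of the two criteria met; inactive = neither criterion met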;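 also: higher luciferase means less miR-122 activity so hits act as miR-122 inhibitors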
GSIS activator = primary screen for activators of insulin secretion dependent on glucose, INS-1E cells, GLuc reporter luminescence; INS-1E GLuc reporter insulin secretion, 2-3 h; activation, % at 16.6 µM; actives 0.61% (n = 370,000); AID 743287;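 active = lowest replicate activation of at least 40%, so every replicate reaches that level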;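 also: 0% = median of neutral control wells and 100% = median of IBMX positive control wells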
dFosB act-2 = activators of mouse delta FosB homodimer DNA binding | shares compounds with dFosB act-1 | purified delta FosB, TAMRA-CDK5 oligo fluorescence polarization; normalised: neutral wells 0, positive control 100 | activation, % at 24.9 µM | 2,400 tested, under 10 active | AID 588690;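 active = highest replicate activation at or above 34% and every replicate reaching that threshold; inconclusive = meets only one of the two criteria; inactive = meets neither criterion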;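 also: higher polarization means more probe DNA bound by delta FosB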
Active calls of the source: *; ? = inconclusive; . = no result given; [ ] = dose if it differs, or a comment.

SMILES | dFosB act-1 | HIV Env fusion | Rtt109 Vps75 | Cneo AK release | miR-122 sensor | GSIS activator | dFosB act-2
CCS(=O)(=O)Nc1ccc2c(c1)C(=O)N(C)[C@H]1CC[C@H](CC(=O)NC)O[C@@H]1CO2 | . | . | . | . | . | 5.1 | .
CCN1CCN(c2nc3c(C)cccn3c(=O)c2/C=C(\C#N)S(=O)(=O)c2ccc(Cl)cc2)CC1 | 48.3* | 7.5 | 12.7 | . | . | -4.3 | -2.2
C[C@@H]1CN([C@@H](C)CO)C(=O)c2cc(NC(=O)c3ccccc3)ccc2O[C@@H](C)CCCCO[C@H]1CN(C)S(=O)(=O)c1cccs1 | . | 15.8[16.7 µM] | . | 4.2 | 16.1[16.7 µM] | -23.6 | .
CCCCCc1cc(=O)oc2c(C(CCN3CCCC(C)C3)c3ccc4c(c3)OCO4)c(OC)cc(OC)c12 (configuration not stated) | 32.5* | 16.3 | 5.2 | 0.9 | . | 36.4 | 1.1
O=C(COc1ccccc1C(=O)O)Nc1nc2ccc([N+](=O)[O-])cc2s1 | 25.0* | -6.5 | -1.2 | -0.9 | -5.4 | -2.5 | 0.3
COCC(=O)Nc1ccc2c(c1)C(=O)N(C)C[C@H](OC)[C@H](C)CN(C(=O)Cc1cccnc1)[C@H](C)CO2 | . | 13.3[16.7 µM] | . | -4.1 | . | 9.4 | .
Cn1c(=O)c2c(ncn2Cc2cccc(Cl)c2)n(C)c1=O | 2.8 | -0.8 | -1.6 | 0.1 | -3.3 | 2.8 | .
CCCC(=O)N1CC2(CN(C(=O)NC(C)C)C2)c2c(n(C)c3cc(OC)ccc23)[C@H]1CO | . | . | . | . | . | 15.0 | .
C[C@@H]1CCCCO[C@@H](CN(C)Cc2ccccc2)[C@@H](C)CN([C@H](C)CO)C(=O)c2cc(NC(=O)Nc3ccc4c(c3)OCO4)ccc2O1 | . | -34.5[16.7 µM] | . | -0.6 | 3.0[16.7 µM] | -36.1 | .
CCCN(C)C[C@H]1OCCCC[C@@H](C)Oc2ccc(NS(=O)(=O)c3ccccc3)cc2C(=O)N([C@@H](C)CO)C[C@H]1C | . | -7.1[16.7 µM] | . | 0.4 | -0.9[16.7 µM] | -2.6 | .
COc1ccc(-c2c(C#N)c(N)nc(Sc3ccc(Cl)cc3)c2C#N)cc1 | 120.5* | -4.9 | 2.6 | . | . | -0.7 | 2.1
COc1ccc(S(=O)(=O)N(C)C[C@@H]2Oc3ccc(NC(=O)C4CCCCC4)cc3C(=O)N([C@@H](C)CO)C[C@@H]2C)cc1 | . | -150.2[16.7 µM] | . | -2.7 | 5.0[16.7 µM] | 1.1 | .
C[C@@H]1CN([C@@H](C)CO)C(=O)c2cc(NC(=O)CCC(F)(F)F)ccc2O[C@@H](C)CCCCO[C@@H]1CN(C)C(=O)Nc1ccc(F)cc1 | . | 7.6[16.7 µM] | . | 2.5 | 11.7[16.7 µM] | -9.1 | .
CN(C)C(=O)[C@H]1[C@H](CO)[C@H]2Cn3c(ccc(C4=CCCC4)c3=O)[C@@H]1N2CC1CC1 | . | . | . | 0.0 | -3.4[16.7 µM] | 3.8 | .
C[C@H](CO)N1C[C@H](C)[C@@H](CN(C)C(=O)Nc2cccc3ccccc23)Oc2ccc(NS(=O)(=O)c3cn(C)cn3)cc2C1=O | . | . | . | -0.4 | -3.3[16.7 µM] | 8.4 | .
COc1ccc(NC(=O)c2cc(CN3C(=O)c4ccccc4C3=O)ccc2OC)cn1 | 18.0* | -180.2 | -3.9 | 3.5 | -2.7 | . | 8.5
O=C(NC1CCS(=O)(=O)C1)c1c(NC(=O)C2COc3ccccc3O2)sc2c1CCCC2 (configuration not stated) | 39.8* | . | 9.9 | . | 2.6 | . | -0.1
Cc1ccc2oc(-c3ccc(NC(=O)c4ccc5c(c4)OCO5)cc3)nc2c1 | 44.9* | 24.0 | -11.5 | -0.1 | -2.3 | 246.2* | 2.0
CN(C)CCNC(=S)Nc1ccc(-c2nc3ccccc3[nH]2)cc1 | 8.3 | -19.0 | 2.5 | -6.1 | . | 3.0 | .
CCOC(=O)CSc1nc(C)cc(C)n1 | 16.3* | . | -10.1 | 0.9 | 9.4 | . | -0.5
C[C@H]1CN([C@@H](C)CO)S(=O)(=O)c2ccc(C#CC(C)(C)O)cc2O[C@@H]1CN(C)C(=O)C1CC1 | . | -27.5[16.7 µM] | . | . | 2.3[16.7 µM] | 1.0 | .
CCC(C)NC(=O)Cn1c(=O)n(CCCCCC(=O)Nc2ccccc2)c(=O)c2sccc21 (configuration not stated) | 17.6* | . | 1.9 | . | . | 18.3 | -0.1
C[C@H](CO)N1C[C@H](C)[C@@H](CN(C)C(=O)NC2CCCCC2)Oc2ccc(NC(=O)Nc3ccc4c(c3)OCO4)cc2CC1=O | . | -18.6[16.7 µM] | . | 1.7 | -2.2[16.7 µM] | -1.1 | .
O=C(Nc1nc2ccc(SC(F)F)cc2s1)c1ccc(NS(=O)(=O)c2ccc(F)c(F)c2)cc1 | 38.2* | . | -3.8 | -1.8 | . | . | 5.0
C/C(=N\NC(=O)c1ccc(Cl)cc1)c1cccs1 | -5.1 | -45.3 | 5.0 | -14.1 | 2.4 | -12.3 | .
SMILES | dFosB act-1 | HIV Env fusion | Rtt109 Vps75 | Cneo AK release | miR-122 sensor | GSIS activator | dFosB act-2
Nc1nc(N)c2nc(-c3ccccc3)c(N)nc2n1 | 18.6* | -25.8 | -3.1 | -0.2 | -0.8 | . | 0.1
COc1ccccc1C1CC(c2cccs2)=Nc2ccccc2S1 (configuration not stated) | -8.6 | -4.8 | ? | -3.8 | 7.6 | . | .
C/C=C/c1cccc(-c2nc(C(=O)NC3CCC3)cc3c2[C@H](CCO)N([S@@](=O)C(C)(C)C)C3)c1 | . | . | . | . | . | -23.3 | .
CC(C)NC(=O)Nc1ccc2c(c1)C(=O)N(C)C[C@@H](C)[C@@H](CN(C)C(=O)NC(C)C)O2 | . | . | . | . | . | 11.2 | .
CCCC(=O)Nc1ccccc1-c1nnn(CC(=O)Nc2ccc(OC)cc2)n1 | 10.5 | . | 0.7 | 3.2 | . | . | .
Cc1c(C(=O)OCC(=O)N2CC(=O)Nc3ccccc32)oc2ccc(Br)cc12 | 70.0* | . | 14.6 | 1.8 | -5.9 | 72.9* | 0.2
COc1ccc([Si](C)(C)[C@@H]2[C@@H](CCO)O[C@]3(C(=O)N(Cc4cccc(N5CCOC5=O)c4)c4ccccc43)[C@H]2C)cc1 | . | ? | . | -1.3 | . | . | .
Cc1cc(NC(=O)c2ccc(Br)c([N+](=O)[O-])c2)no1 | 45.6* | -11.7 | -4.8 | 1.8 | -3.0 | -1.1 | 1.3
C[C@@H]1CN([C@H](C)CO)C(=O)c2cccc(NS(C)(=O)=O)c2O[C@@H]1CN(C)S(=O)(=O)c1ccccc1 | . | 3.0[16.7 µM] | . | -3.4 | 0.8[16.7 µM] | 1.9 | .
O=C(CC1S/C(=N/N=C/c2c[nH]c3ccc(OCc4ccccc4)cc23)NC1=O)Nc1ccccc1 (configuration not stated) | 32.5* | 15.7 | 20.3 | . | . | 22.9 | 4.1
Cc1ccc2nc(-c3ccc(SCC(=O)Nc4nnc(C)s4)nc3)[nH]c2c1 | 71.6* | . | -3.0 | . | . | 459.1* | 2.4
COc1cc2[nH]c(=S)nc(NCc3cccc(Cl)c3)c2cc1OC | -7.0 | 17.7 | 9.4 | 1.9 | 49.2 | -2.4 | .
C/C(=N\NC(=O)c1nnn(-c2nonc2N)c1C(C)C)c1ccc2ccccc2c1 | 40.6* | -6.5 | . | -1.1 | -0.5 | -3.4 | -1.5
CC[n+]1ccccc1/C=C/c1ccc(N(C)C)cc1 | -3.2 | ? | 19.3 | 0.9 | -39.4 | -76.4 | .
O=C(Cn1nnc(-c2ccc(CN3CCOCC3)cc2)n1)Nc1nc(-c2ccccc2)cs1 | 25.2* | -16.1 | 2.3 | 1.3 | -3.9 | . | -4.4
C[C@@H]1CN([C@@H](C)CO)C(=O)Cc2cc(NC(=O)CCCCCC(=O)Nc3ccccc3N)ccc2O[C@H]1CN(C)S(=O)(=O)c1ccccc1 | . | -5.3[16.7 µM] | . | -2.4 | -5.1[16.7 µM] | -2.6 | .
Cc1ccc(C)c(NC(=O)C2CC3c4ccccc4C2c2ccccc23)c1 (configuration not stated) | 39.9* | . | -3.4 | -2.0 | -3.4 | . | -0.5
